# Experiments:
# [1] = molecular target: Aldo-keto reductase family 1 member B1 (Rattus norvegicus) (UniProt P07943); test: Inhibition of Wistar rat eye lens aldose reductase-2 using D-L glyceraldehyde as substrate assessed as oxidation of NADPH at 10 uM preincubated for 10 mins followed by substrate addition measured for 4 mins by spectrophotometric analysis relative to control
# In short: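 ALR2 was taken from Wistar rat lens homogenate. It was fractionated with ammonium sulfate (40% and 50% supernatants, then a 75% cut), dissolved in 0.05 M NaCl, dialyzed and stored at −20 °C. The 1 mL assay ran at 30 °C with 0.10 mM NADPH solution, 0.1 M sodium phosphate pH 6.2 and D,L-glyceraldehyde substrate. Compounds were in DMSO diluted with water, 10^-5 M final, with a substrate-free blank rate subtracted.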
# [2] = molecular target: Aldo-keto reductase family 1 member B1 (Rattus norvegicus, UniProt P07943); test: Inhibition of Wistar rat eye lens aldose reductase-2 using D-L glyceraldehyde as substrate assessed as oxidation of NADPH preincubated for 10 mins followed by substrate addition measured for 4 mins by spectrophotometric analysis
# [3] = tested on: Aldehyde reductase AKR1A1 (Rattus norvegicus); test: Inhibition of Wistar rat kidney aldehyde reductase-1 using D-glucuronate as substrate assessed as oxidation of NADPH at 10 uM preincubated for 10 mins followed by substrate addition measured for 4 mins by spectrophotometric analysis relative to control
inhibition [1] [%],IC50 [2] [nM],inhibition [3] [%],Structure (SMILES)
23,,,O=c1c(N2CCN(CCN3CCOCC3)CC2)nc2ccccc2n1Cc1ccc([N+](=O)[O-])cc1
,1430,47,O=C(O)Cn1c(=O)c(/C=C/c2ccc(F)cc2)nc2ccccc21
42.9,,,O=c1c(N2CCN(c3cccc(C(F)(F)F)c3)CC2)nc2ccccc2n1Cc1ccc([N+](=O)[O-])cc1
,3880,35,O=C(O)Cn1c(=O)c(/C=C/c2ccccc2)nc2ccc(Cl)cc21
,283,41,O=C(O)Cn1c(=O)c(Nc2ccc(F)cc2F)nc2cc([N+](=O)[O-])ccc21
30,,,O=c1c(/C=C/c2ccccc2)nc2ccccc2n1Cc1ccc([N+](=O)[O-])cc1
32,,,O=c1c(-c2csc3ccccc23)nc2ccccc2n1Cc1ccc([N+](=O)[O-])cc1
36.2,,,CC(C)(C)NC(=O)/C=C/c1nc2ccccc2n(Cc2ccc([N+](=O)[O-])cc2)c1=O
,820,32,O=C(O)Cn1c(=O)c(/C=C/c2ccccc2)nc2ccccc21
,660,25,O=C(O)Cn1c(=O)c(/C=C/c2ccc(F)cc2)nc2cc(Cl)ccc21
,1140,40,O=C(O)Cn1c(=O)c(CCc2ccc(F)cc2)nc2ccccc21
24,,,O=c1c(/C=C/c2ccc(F)cc2)nc2ccccc2n1Cc1ccc([N+](=O)[O-])cc1
,1860,25,CC(C)(C)NC(=O)/C=C/c1nc2ccccc2n(CC(=O)O)c1=O
,7530,48,COc1ccc(N2CCN(c3nc4ccccc4n(CC(=O)O)c3=O)CC2)cc1
,362,25,O=C(O)Cn1c(=O)c(/C=C/c2ccc(F)cc2)nc2cc([N+](=O)[O-])ccc21
,143,22,O=C(O)Cn1c(=O)c(CCc2ccccc2)nc2ccccc21
24,,,O=c1c(N2CCN(c3cnccn3)CC2)nc2ccccc2n1Cc1ccc([N+](=O)[O-])cc1
26,,,COc1ccc(N2CCN(c3nc4ccccc4n(Cc4ccc([N+](=O)[O-])cc4)c3=O)CC2)cc1

# — ChEMBL document CHEMBL3259520, “Structure-activity relationships studies of quinoxalinone derivatives as aldose reductase inhibitors” (Eur J Med Chem, 2014)
